Bioassay records (PubChem)
Exocytosis inh: LAMP-1 surface exposure blockers, TALL-104 cells – cell-based, flow cytometry, MLPCN library, primary screen. TALL-104 LAMP-1 surface exposure; cells stimulated with thapsigargin and PMA. inhibition, % at 10 µM. actives 0.66% (n = 360,000). AID 651702, 2012;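 active means inhibition above about 55%, limit read from the data; inconclusive means no clear call, values can overlap the other calls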
Myeloid diff MLP: induction of myeloid progenitor differentiation, primary screen, cell-based, flow cytometry, MLPCN library; calls only at 10 µM; AID 624256, 2012; actives 1% (n = 360,000); ER-HoxA9 myeloid progenitors, lysozyme-GFP differentiation;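 active means normalized GFP-positive differentiation at or above the plate's own cutoff, the solvent-only control mean plus 3 SD; inconclusive means no clear call, values can overlap the other calls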;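 further: cells exposed to compound for four days before flow analysis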
CSN inh: inhibitors of CSN-mediated cullin deneddylation, primary screen, biochemical, fluorescence polarization, uHTS; Purified CSN, SCF-Nedd8-OG deneddylation; inhibition, % at 12.5 µM; actives 0.38% (n = 360,000); AID 651999, 2013;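 active means pattern-corrected inhibition above about 35%, with an unprinted fluorescence ratio check between 0.5 and 1.5, limit read from the data, passing the limit was not always enough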;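 further: 0% = enzyme with substrate and 100% = substrate without enzyme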
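Material: human Csn5 produced in HEK293T cells; Input: enzyme 0.24 nM; Reagent: SCFSkp2-Nedd8OG substrate at 10 nM final; Dosing: 12.5 µM compound; Incubation: 90 min reaction at room temperature; Detection: fluorescence polarization of the substrate; Evaluation: % inhibition of substrate cleavage by Csn5; Control set: substrate-only high control, full reaction low control.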
HNF4A DNA FP: change in binding of human HNF4A to DNA, primary screen, biochemical, fluorescence polarization, FITC-DNA; Hepatocyte nuclear factor 4-alpha (Homo sapiens), P41235; 1 h; activity change, % at 10 µM; actives 0.3% (n = 360,000); AID 1224865, 2016; in the data active means activity change above about 30%, passing the limit was not always enough
Exocytosis CP01: inhibitors of lytic granule exocytosis, confirmation, TALL-104 cells, flow cytometry, Cherry Pick01; shares compounds with Exocytosis inh; inhibition, % at 10 µM; LAMP-1 externalization; stimulated with PMA plus thapsigargin; actives 11% (n = 1,500); in the data active means inhibition above about 60%;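 further: 0% = stimulated vehicle wells and 100% = unstimulated wells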
CSN5 deneddyl: Csn5 deneddylation inhibitors, confirmation, biochemical, fluorescence polarization, single concentration, SCF-Nedd8OG substrate; Csn5 deneddylation of SCF-Nedd8OG, 90 min; actives 62% (n = 540); shares compounds with CSN inh; inhibition, % at 16.6 µM; in the data active means inhibition above about 50%;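 further: 0% = DMSO with enzyme and 100% = no enzyme wells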
MMP2 cntr CSN: MMP-2 protease inhibition counter-screen, confirmation, counter-screen for CSN deneddylation inhibitor project, biochemical, fluorescence, single concentration; shares compounds with CSN inh; recombinant MMP-2, FRET substrate fluorescence, 60 min; inhibition, % at 16.6 µM; actives 33% (n = 540); AID 720655, 2013;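 active means corrected plate-normalized z-score of 5 or more, or -5 or less, or inhibition of 15% or more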;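 further: plate controls were DMSO wells with enzyme for no effect and buffer wells lacking MMP-2 for full effect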
Thrombin counter: blocks bovine thrombin in a CSN deneddylation counter-screen; shares compounds with CSN inh; bovine thrombin cleavage of Ub4-pepOG, fluorescence polarization; inhibition, % at 16.6 µM; actives 49% (n = 540);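 active means inhibition at or above a set limit, with a fluorescence interference ratio between 0.5 and a set maximum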
Target sequence (P00735 whole entry, looked up): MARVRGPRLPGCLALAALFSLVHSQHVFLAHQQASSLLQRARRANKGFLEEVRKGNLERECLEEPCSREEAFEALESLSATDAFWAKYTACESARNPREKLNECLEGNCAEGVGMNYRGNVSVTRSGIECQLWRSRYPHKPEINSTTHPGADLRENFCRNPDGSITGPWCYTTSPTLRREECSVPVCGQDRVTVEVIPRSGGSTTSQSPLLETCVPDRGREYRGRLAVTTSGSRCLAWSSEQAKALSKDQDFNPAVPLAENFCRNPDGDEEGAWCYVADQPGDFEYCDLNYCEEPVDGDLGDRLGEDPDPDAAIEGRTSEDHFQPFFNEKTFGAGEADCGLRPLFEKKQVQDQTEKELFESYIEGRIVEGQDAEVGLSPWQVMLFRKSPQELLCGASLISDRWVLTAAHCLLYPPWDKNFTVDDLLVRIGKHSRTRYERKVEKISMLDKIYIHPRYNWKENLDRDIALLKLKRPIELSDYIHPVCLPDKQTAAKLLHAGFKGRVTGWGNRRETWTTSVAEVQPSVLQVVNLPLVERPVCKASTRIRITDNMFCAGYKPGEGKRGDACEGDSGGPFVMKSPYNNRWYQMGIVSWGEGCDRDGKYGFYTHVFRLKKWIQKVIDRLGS
Numbers without * were called inactive; i = inactive; u = inconclusive; x = no result shown; + = active, no number. Hits are enriched below; roughly 2.2% of the tested compounds scored in any of these assays.

SMILES | Exocytosis inh | Myeloid diff MLP | CSN inh | HNF4A DNA FP | Exocytosis CP01 | others
O=[N+]([O-])c1ccc(N2N=C(c3ccccc3)CC2c2ccccc2O)cc1 (centres undefined) | 57.6* | + | 56.0* | 86.2* | 28.1 | CSN5 deneddyl=50.8*;MMP2 cntr CSN=-6.7;Thrombin counter=58.9*
Cc1noc(C)c1S(=O)(=O)N(CC(=O)NC1CCCC1)c1ccc(C(C)C)cc1 | -0.6 | i | -0.3 | 0.0 | x
CN(Cc1ccc(C#CCCO)cc1)CC1CCCN(CCc2ccc(Cl)cc2)C1 (centres undefined) | 69.6* | i | -2.5 | -2.3 | -10.2
O=C1NN(c2ccc(Cl)cc2)C(=O)/C1=C\c1ccc(-c2cccc(C(=O)O)c2)o1 | 3.2 | i | 36.5* | -20.4 | x | CSN5 deneddyl=46.3;MMP2 cntr CSN=15.4*;Thrombin counter=24.1*
CC(=O)c1sc2nc(C)c3c(c2c1N)CCCC3 | 62.3* | i | -1.9 | 0.4 | -5.2
O=C(c1ccc(Br)cc1)C(CN1CCOCC1)c1ccccc1 (centres undefined) | 66.7* | x | 15.7 | 1.9 | -10.2
Cc1ccc(S(=O)(=O)NCc2ccccc2)cc1C(=O)NC1CCC(C)CC1 (centres undefined) | 2.8 | i | 1.3 | -2.5 | x
COc1ccc([C@H]2C[C@@H](O)[C@H](n3cc(COC(=O)c4ccccc4)nn3)CN2C(=O)C2CCCCC2)cc1 | -6.1 | i | 2.9 | 3.6 | x
Clc1ccc(-c2csc(NNC3=NCCCCC3)n2)cc1 | 13.9 | i | -0.5 | -4.6 | x
O=C(O)c1cccc(-c2ccc(/C=c3/sc4nc5ccccc5n4c3=O)o2)c1 | -3.7 | i | 128.9* | 38.3* | x | CSN5 deneddyl=-45.5;MMP2 cntr CSN=19.0*;Thrombin counter=78.4*
COc1ccc(Nc2cc(C)nc3ccccc23)cc1 | 1.7 | i | -2.0 | 1.4 | x
O=C(/C=C/c1ccco1)Nc1cccc(C(=O)Nc2ccccc2C(=O)O)c1 | 19.3 | i | 42.0* | -32.5 | x | CSN5 deneddyl=54.2*;MMP2 cntr CSN=6.0;Thrombin counter=12.5
CCOc1ccc(C2/C(=C(/O)c3ccc4c(c3)CC(C)O4)C(=O)C(=O)N2CC2CCCO2)cc1 (centres undefined) | -0.1 | i | 2.0 | 1.0 | x
O=C(O)C1C(c2ccccc2)C(C(=O)OCc2ccco2)C1c1ccccc1 (centres undefined) | -0.1 | i | 7.2 | -7.2 | x
COc1ccc(C)cc1NC(=O)C(c1ccccc1)N1CCN(CC(=O)NC2CC2)CC1 (centres undefined) | -1.2 | i | 2.5 | 2.2 | x
Cc1ccc(S(=O)(=O)Nc2ccccc2C=NNC(=O)c2ccncc2)cc1 | 5.9 | i | 0.3 | 1.1 | x
CN(c1ccc(OCc2ccc([N+](=O)[O-])cc2)cc1)S(=O)(=O)c1ccccc1 | 61.4* | i | -1.1 | -3.2 | -13.9
O=C1C(=O)c2ccc(-c3ccccc3)cc2-c2ccccc21 | 74.4* | x | 56.9* | 1.3 | -0.5 | CSN5 deneddyl=49.7;MMP2 cntr CSN=6.6;Thrombin counter=-16.6
COCc1ccc(C(=O)N(C)CC2CCCN(CCc3ccc(OC)cc3)C2)o1 (centres undefined) | -3.0 | i | -1.9 | -2.0 | x
CCCCCCCCCCCCCCCC[n+]1ccc(C(N)=O)cc1 | -0.7 | x | 3.4 | 14.5 | x
N#Cc1c(NC(=O)/C=C/C(=O)O)sc2c1CCN(Cc1ccccc1)C2 | 2.6 | i | 41.6* | 25.5 | x | CSN5 deneddyl=40.3;MMP2 cntr CSN=2.4;Thrombin counter=45.6*
CC(=O)Nc1ccc(SC[C@H](CC(C)C)N2CCN(CCc3ccccc3)CCC2=O)cc1 | 66.0* | i | 1.1 | 6.5 | -3.4
Cc1cc2oc(=O)cc(CN(C)Cc3ccccc3)c2cc1C(C)C | 68.7* | i | 1.4 | -2.0 | 3.8
Cc1c(C(=O)N2CCCCC2)c(S(=O)(=O)N2CCC(C)CC2)c(C)n1C | 5.7 | i | 4.0 | 6.0 | x
Cc1ccc(C2=NN(S(=O)(=O)c3ccccc3)C(c3ccccc3O)C2)cc1 (centres undefined) | -1.2 | i | 60.7* | 79.7* | x | CSN5 deneddyl=56.8*;MMP2 cntr CSN=0.4;Thrombin counter=55.7*
SMILES | Exocytosis inh | Myeloid diff MLP | CSN inh | HNF4A DNA FP | Exocytosis CP01 | others
CC(=O)Nc1cccc(NC(=O)C2CC(=O)N(CCc3ccc(F)cc3)C2)c1 (centres undefined) | -0.6 | i | 0.8 | 2.9 | x
c1ccc(-c2cn(C[C@H]3CC[C@H](Cn4cc(-c5ccccn5)nn4)O3)nn2)nc1 | -8.7 | i | -0.9 | -4.8 | x
CCN1CCN(Cc2ccc(NC(=O)c3cc(NC(=O)c4nccnc4N)cc(OC)c3)cc2C(F)(F)F)CC1 | 2.8 | x | -5.4 | 5.8 | x
CN(C)c1ccc(/C=C/C=C2/SC(=S)N(c3ccccc3)C2=O)cc1 | 9.4 | x | 37.7* | 57.4* | x | CSN5 deneddyl=66.7*;MMP2 cntr CSN=-10.1;Thrombin counter=35.4*
CCOC(=O)c1c(NC(=O)c2cccs2)sc2c1CCN(C(=O)OCC)C2 | 83.1* | i | -3.0 | -0.9 | 4.7
Cc1cccc(COCC(CC(C)C)N2CCN(C(=O)c3ccc(C(C)(C)C)cc3)CCC2=O)c1 (centres undefined) | 66.1* | i | 1.3 | -1.6 | -4.2
Cc1cc(C)n(-c2nc(NCCN(C)C)c3c4c(sc3n2)CCCC4)n1 | 94.2* | i | -0.2 | 1.2 | 20.4
O=C(NCc1ccc(F)cc1)c1cc2ccccc2o1 | 4.5 | i | -1.9 | 2.8 | x
Fc1ccccc1CNc1nc(-c2cccnc2)nc2ccccc12 | 80.6* | i | 9.5 | 14.5 | -9.9
COc1ccccc1Nc1ccc2c(O)cc(S(=O)(=O)O)cc2c1 | -0.1 | i | 27.0 | -54.8 | x
O=C1/C(=C/C=C/c2ccco2)SC(=S)N1c1ccc(O)cc1 | 14.3 | i | 57.2* | -2.9 | x | CSN5 deneddyl=63.8*;MMP2 cntr CSN=31.2*;Thrombin counter=42.2*
CCOc1ccc2[nH]c(C)c(CN3CCN(C)CC3)c(=O)c2c1 | 68.5* | i | 2.8 | 6.0 | -11.3
Cc1nnc(C)n1/N=C/c1c(O)ccc2ccccc12 | 2.2 | i | -0.3 | -0.2 | x
COC(=O)c1ccc(CS(=O)(=O)c2ccc(C)cc2)o1 | 6.0 | i | 4.8 | -2.4 | x
COc1ccccc1N1C(=N)S/C(=C\c2ccc(-c3ccccc3C(=O)O)o2)C1=O | 2.6 | i | 35.5* | 15.1 | x | CSN5 deneddyl=59.5*;MMP2 cntr CSN=8.0;Thrombin counter=31.0*
CCC1S/C(=C(\C#N)C(N)=O)N(c2ccc(F)cc2)C1=O (centres undefined) | 2.1 | i | 1.6 | 1.3 | x
O=Cc1c[nH]c2ccc(C(=O)c3ccccc3)cc12 | 0.6 | i | 0.8 | 1.9 | x
